Measurements taken from PubChem BioAssay.
Active and inactive are the calls of the source.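 The calls were made as follows, unless noted: active = visually confirmed hit in the image check and inhibition above 20%; inconclusive = visually confirmed hit but inhibition not above 20%; inactive = no visual hit in the image check.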

Columns and labels:
[1] = inhibitors of TNFa-induced NFkB p65 translocation, primary screen, imaging, HUVEC, MLSMR starter and 10KST1 sets (AID 438;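 active = inhibition above 20% together with a positive visual image hit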;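 also: compound added about 3h40 before a 20 min TNFalpha stimulation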;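 as to inhibition: signal is the nuclear over cytoplasmic p65 intensity ratio per well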); conditions: HUVEC TNFa-induced p65 nuclear translocation; cell count: measured here: nuclei count (cytotoxicity indicator), at 2.08 µM; inhibition: at 2 µM, stronger effect = higher value, 0% TNFa-plus-vehicle, 100% no-TNFa wells
[2] = endothelial E-selectin expression blockers – imaging, HUVEC, immunofluorescence, MLSMR starter and 10KST1 sets, primary screen (AID 487); conditions: HUVEC TNFalpha-induced E-selectin immunofluorescence imaging, at 2 µM; inhibition: stronger effect = higher value; nuclei count: measured here: cell number, toxicity;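 as to inhibition: signal is fraction of cell area covered by stained E-selectin grains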;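 as to nuclei count: 100% = median nuclei count of all wells on the same plate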
[3] = Primary imaging screen for DUSP6 inhibitors that restore phospho-Erk in transfected HeLa cells, chemical complementation (AID 609;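 active = compounds giving at least 50% inhibition in the cell-based MKP-3 phosphatase rescue imaging test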;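 as to inhibition: phospho-Erk level distribution per well compared with pooled transfected vehicle control wells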); conditions: HeLa MKP-3 transfected, phospho-Erk imaging KS statistic, at 10 µM, cells stimulated with TPA for 15 min
[4] = biological target: Dual specificity protein phosphatase 6 (Homo sapiens) (UniProt Q16828); experiment: as above; conditions: HeLa MKP-3 transfected, phospho-Erk imaging KS statistic; at 10 µM; stronger effect = higher value; cells stimulated with TPA for 15 min
[5] = biological target: Voltage-gated potassium channel subunit beta-2 (Rattus norvegicus) (UniProt P62483); experiment: inhibitors of rat Kvbeta2 reductase activity – biochemical, NADPH fluorescence, primary screen (AID 622;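 active = fluorescence slope higher than the sample average by over 3 SD, cut at about -0.22 in these data, passing the limit was not always enough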;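 also: slope of raw intensity against log time taken from 70 to 1610 s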); conditions: recombinant KvBeta, 4-cyanobenzaldehyde reduction, at 10 µM, stronger effect = higher value
[6] = biological target: Voltage-gated potassium channel subunit beta-2 (Rattus norvegicus) (UniProt P62483); experiment: enhancers of rat Kvbeta2 NADPH turnover – biochemical, NADPH fluorescence, primary screen (AID 623;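 active = NADPH fluorescence slope more negative than the mean of all samples by about 3 SD, 99.7% confidence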;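 also: fluorescence intensity change per second fitted from 20 to 320 s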); conditions: Recombinant KvBeta, NADPH fluorescence decrease slope, 10 min; at 10 µM; stronger effect = lower value
[7] = biological target: Alpha-2C adrenergic receptor (Homo sapiens) (UniProt P18825); experiment: compounds altering alpha2C-coupled GIRK flux – cell-based, HEK293 alpha2C/GIRK1/2, thallium flux, primary screen (AID 624;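 active = fluorescence slope after compound addition differing from the mean of all screened samples at 99.7% confidence, in either direction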;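 also: slope of fluorescence ratio to pre-addition baseline per second over 15 to 24 s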); conditions: thallium flux BTC fluorescence, at 10 µM, actives lie on both sides
[8] = inhibitors of larval lipid processing in zebrafish, primary screen, whole organism, PED6 fluorescence, gall bladder and intestine (AID 686;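 active = a full or partial loss of lipid-probe fluorescence in the fish gall bladder, intestine or both, judged by eye; inactive = no fluorescence loss, or compound toxic to the fish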;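 also: larvae 5 to 7 days old with five fish per well; signal comes from phospholipase A2 cleavage of quenched PED6 carried via bile; overnight exposure to compound and PED6 before scoring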); conditions: Zebrafish larvae PED6 lipid processing, fluorescence scoring; screened at 20 µM (by protocol)
Procedure, shortened: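 System: live zebrafish larvae aged 5-7 days, whole organism; measure: graded gall bladder and intestinal fluorescence inhibition per well; incubation: overnight exposure; reagent: ingested quenched lipid PED6 at 100 nM; signal: By-eye fluorescence microscopy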

[9] = loss of swimming-algae plug formation – whole organism, Chlamydomonas reinhardtii, WT vs cilia-less mutant, absorbance, 96-well, primary screen (AID 463189;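 active = inhibition at or above 50% relative to wild type and mutant plate controls; inactive = inhibition below 50%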;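 also: 0% = wild type cc124 cells in DMSO and 100% = ciliumless bld1 mutant cells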); conditions: Chlamydomonas reinhardtii gravitaxis, OD600 absorbance, 2 days; at 10 µM; stronger effect = higher value
[10] = measured here: cell density z-score
[11] = measured here: nuclear c-Myc green intensity z-score
[12] = measured here: nuclear pErk red intensity z-score, stronger effect = higher value

Chain of Voltage-gated potassium channel subunit beta-2 (Rattus norvegicus) (P62483 whole entry, looked up): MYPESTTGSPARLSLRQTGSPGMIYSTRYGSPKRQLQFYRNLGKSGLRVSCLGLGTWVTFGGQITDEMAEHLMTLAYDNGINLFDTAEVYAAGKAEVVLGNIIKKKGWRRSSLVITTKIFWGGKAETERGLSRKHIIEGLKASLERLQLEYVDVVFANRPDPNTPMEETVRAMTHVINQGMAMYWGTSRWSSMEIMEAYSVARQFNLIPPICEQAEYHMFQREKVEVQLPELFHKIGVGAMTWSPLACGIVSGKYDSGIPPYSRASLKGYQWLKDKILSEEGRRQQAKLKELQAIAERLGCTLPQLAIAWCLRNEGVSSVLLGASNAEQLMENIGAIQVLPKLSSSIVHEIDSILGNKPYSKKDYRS
Chain of Dual specificity protein phosphatase 6 (Homo sapiens) (Q16828 whole entry, looked up): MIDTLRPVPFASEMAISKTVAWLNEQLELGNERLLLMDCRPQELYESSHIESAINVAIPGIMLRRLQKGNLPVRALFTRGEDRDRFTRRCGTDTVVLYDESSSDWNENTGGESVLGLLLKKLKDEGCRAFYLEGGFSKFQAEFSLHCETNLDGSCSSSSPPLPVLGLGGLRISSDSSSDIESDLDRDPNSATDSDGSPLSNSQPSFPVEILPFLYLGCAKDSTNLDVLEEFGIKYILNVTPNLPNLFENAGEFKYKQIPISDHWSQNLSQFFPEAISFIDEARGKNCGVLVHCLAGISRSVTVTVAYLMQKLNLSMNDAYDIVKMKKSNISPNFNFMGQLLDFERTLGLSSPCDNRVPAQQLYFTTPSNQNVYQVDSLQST
Chain of Alpha-2C adrenergic receptor (Homo sapiens) (P18825 whole entry, looked up): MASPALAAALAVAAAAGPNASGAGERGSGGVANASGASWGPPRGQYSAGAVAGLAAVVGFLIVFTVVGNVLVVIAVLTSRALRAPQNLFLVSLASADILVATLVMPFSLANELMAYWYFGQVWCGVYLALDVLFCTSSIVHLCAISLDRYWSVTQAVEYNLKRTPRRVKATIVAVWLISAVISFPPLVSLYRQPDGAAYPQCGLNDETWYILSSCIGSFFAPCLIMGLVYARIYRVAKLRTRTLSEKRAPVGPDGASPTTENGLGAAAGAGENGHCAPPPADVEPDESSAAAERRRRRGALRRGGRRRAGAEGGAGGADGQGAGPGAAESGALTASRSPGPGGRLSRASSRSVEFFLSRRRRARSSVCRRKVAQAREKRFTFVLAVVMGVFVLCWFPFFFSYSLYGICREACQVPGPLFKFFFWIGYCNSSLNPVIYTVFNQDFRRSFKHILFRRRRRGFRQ

SMILES | cell count [1] | inhibition [1] | inhibition [2] | nuclei count [2] [%] | z-score [3, 10] | z-score [3, 11] | z-score [3, 12] | inhibition [4] | fluorescence slope [5] | NADPH fluorescence slope [6] | slope [7] | outcome [8] | inhibition [9]
CCCCn1c(-c2ccc(Cl)cc2)nc2c(=O)n(C)c(=O)[nH]c21 | 453 | -18.9% (inactive) | -400% (inactive) | 197 | 0.0253 | -0.817 | 1.4 | 11% (inactive) | -0.398 (inactive) | -5.4e-06 (inactive) | 0.00511 (inactive) | inactive | -2.64% (inactive)
CC1(C)Cc2c(C#N)c(NCCc3ccccc3)nc(-c3ccco3)c2CO1 | 585 | -9.7% (inactive) | -33.8% (inactive) | 184 | 0.597 | -1.77 | 0.237 | 22.3% (inactive) | -0.122 (inactive) | 5.1e-06 (inactive) | 0.00499 (inactive) | inactive | 34.4% (inactive)
COc1cccc(CNc2ccc(Br)cn2)c1O | 544 | -3.4% (inactive) | -2.4% (inactive) | 167 | -0.809 | -0.901 | -0.106 | 3.5% (inactive) | -0.316 (inactive) | 1.4e-05 (inactive) | 0.00431 (inactive) | inactive | 6.48% (inactive)
CCOc1nc(Oc2cccc(C(=O)O)c2)nc(Oc2cccc(C(=O)O)c2)n1 | 627 | -14.8% (inactive) | -46.5% (inactive) | 182 | 0.0666 | 0.636 | -0.0605 | -1.12% (inactive) | -0.538 (inactive) | -3.4e-05 (inactive) | 0.00497 (inactive) | inactive | 6.3% (inactive)
CC(C)(C)n1nnc(CCc2nnn(C(C)(C)C)n2)n1 | 276 | -17.8% (inactive) | -32.2% (inactive) | 104 | 0.0896 | 1.07 | -0.74 | 10.5% (inactive) | -0.44 (inactive) | -0.000126 (inactive) | 0.00595 (inactive) | inactive | -11.8% (inactive)
Cn1ncc(N=Cc2ccccc2O)c1C(=O)Nc1ccccc1 | 635 | -3.8% (inactive) | -20.9% (inactive) | 140 | -0.0255 | 0.841 | 1.17 | 4.25% (inactive) | -0.5 (inactive) | -0.000122 (inactive) | 0.00441 (inactive) | inactive | 0.038% (inactive)
COC(=O)c1n[nH]c2ccccc12 | 323 | 0.5% (inactive) | -157% (inactive) | 119 | -0.132 | 0.244 | -1.14 | -0.624% (inactive) | -0.287 (inactive) | -1.1e-05 (inactive) | 0.00523 (inactive) | inactive | 17.4% (inactive)
Cc1nn2c(-c3ccc(Cl)cc3)nnc2s1 | 551 | -6.5% (inactive) | -65.8% (inactive) | 86.3 | -0.293 | -0.329 | 0.206 | -6.06% (inactive) | -0.421 (inactive) | -1.1e-05 (inactive) | 0.00662 (inactive) | inactive | 17.4% (inactive)
Clc1ccc2[nH]c3c(NCCN4CCOCC4)ncnc3c2c1 | 504 | -25% (inactive) | -70% (inactive) | 154 | -1.3 | 0.291 | 1.3 | -2.47% (inactive) | -0.503 (inactive) | -3.9e-05 (inactive) | 0.00429 (inactive) | inactive | 2.54% (inactive)
Cc1occc1C(=O)OCC(=O)Nc1ccc(F)cc1 | 527 | -1.1% (inactive) | -31.2% (inactive) | 113 | -1.12 | -1.15 | 1.8 | 29.3% (inactive) | -0.56 (inactive) | -4.4e-05 (inactive) | 0.00567 (inactive) | inactive | 1.09% (inactive)
COC(=O)c1ccccc1NC=C1C(=O)OC2(CCCCC2)OC1=O | 343 | -9% (inactive) | 27.4% (inactive) | 86.4 | -1.26 | -1.2 | -0.313 | 1.42% (inactive) | -0.443 (inactive) | -1.9e-05 (inactive) | 0.00691 (inactive) | inactive | 46.5% (inactive)
Clc1ccccc1CSc1nnc(-c2ccco2)c(-c2ccco2)n1 | 554 | -6.9% (inactive) | -21.1% (inactive) | 157 | -1.8 | 0.808 | 0.169 | -10.5% (inactive) | -0.407 (inactive) | -1.8e-05 (inactive) | 0.00446 (inactive) | inactive | 19.9% (inactive)
CCCOc1ccc(/C(O)=C2/C(=O)C(=O)N(CCCn3ccnc3)C2c2cccs2)cc1 (stereo not given) | 537 | -14.3% (inactive) | -124% (inactive) | 150 | -0.681 | -0.103 | 0.12 | -18.6% (inactive) | -0.495 (inactive) | -3.4e-05 (inactive) | 0.00501 (inactive) | inactive | 0.323% (inactive)
Cc1cc(-c2cc(-c3ccc(Cl)cc3)nc(N)c2C#N)co1 | 560 | -6.2% (inactive) | 62.4% (inactive) | 173 | 0.0299 | -0.21 | -0.449 | 7.01% (inactive) | -0.294 (inactive) | 4.6e-06 (inactive) | 0.00537 (inactive) | inactive | 5.58% (inactive)
Cn1c(OCc2cccnc2)nc2c1c(=O)n(Cc1ccc(Cl)cc1)c(=O)n2C | 653 | -7.1% (inactive) | 6.1% (inactive) | 156 | -0.404 | 0.0478 | 1.27 | 2.46% (inactive) | -0.505 (inactive) | -9.6e-05 (inactive) | 0.00416 (inactive) | inactive | 66.4% (active)
CSc1nnc(N(CCC#N)CCC#N)s1 | 351 | -2.1% (inactive) | -46.6% (inactive) | 91 | 0.261 | 1.77 | -1.54 | 17% (inactive) | -0.487 (inactive) | -9.5e-06 (inactive) | 0.0048 (inactive) | inactive | 29.7% (inactive)
Cc1cc(C)c(-n2c(O)c(C=NCCN3CCOCC3)c(=O)[nH]c2=O)c(C)c1 | 594 | 6.5% (inactive) | 19% (inactive) | 152 | 0.606 | -1.55 | -1.1 | 14% (inactive) | -0.334 (inactive) | -5e-07 (inactive) | 0.00437 (inactive) | inactive | 0.886% (inactive)
CCn1c(SCC(=O)O)nc2sc3c(c2c1=O)CCC3 | 664 | -3.3% (inactive) | 9.9% (inactive) | 171 | -0.751 | -1.02 | -0.615 | 2.71% (inactive) | -0.405 (inactive) | -5.6e-05 (inactive) | 0.00483 (inactive) | inactive | -0.935% (inactive)
Cc1ccc(C)n1Cc1ccc(C(=O)O)cc1 | 645 | 1.9% (inactive) | -32.8% (inactive) | 154 | 1.01 | 0.014 | -0.0334 | -6.86% (inactive) | -0.401 (inactive) | -4.4e-05 (inactive) | 0.00514 (inactive) | inactive | -3.17% (inactive)
COc1ccc(C2C(C#N)=C(N)Oc3n[nH]c(C)c32)cc1CSc1ccccn1 (stereo not given) | 648 | -1.9% (inactive) | 9.1% (inactive) | 168 | -0.678 | 1.17 | -0.733 | -5.62% (inactive) | -0.412 (inactive) | -3.1e-05 (inactive) | 0.00563 (inactive) | inactive | -9.39% (inactive)
c1ccc(-c2nnc3sc(Cc4cccs4)nn23)cc1 | 602 | -16% (inactive) | -149% (inactive) | 174 | 0.71 | -1.88 | -0.974 | 11.9% (inactive) | -0.467 (inactive) | -0.000133 (inactive) | 0.00581 (inactive) | active; no signal in gallbladder only | 21.4% (inactive)
CCSc1nnc(N(CCC#N)CCC#N)s1 | 364 | -4.7% (inactive) | -60.2% (inactive) | 114 | -0.814 | 0.606 | -1.64 | 5.57% (inactive) | -0.474 (inactive) | -5.4e-06 (inactive) | 0.00528 (inactive) | inactive | -11.4% (inactive)
O=S(=O)(c1ccccc1)N1CCC(N2CCCCCC2)CC1 | 360 | -15.1% (inactive) | -30.4% (inactive) | 107 | -1.31 | -0.622 | 0.193 | -8.95% (inactive) | -0.39 (inactive) | 2.7e-05 (inactive) | 0.00532 (inactive) | inactive | 32.5% (inactive)
Cc1cccc(C)c1OCC(O)CNS(=O)(=O)c1ccccc1C(=O)N1CCOCC1 (stereo not given) | 458 | 1.5% (inactive) | -196% (inactive) | 172 | -0.426 | 0.519 | 1.28 | 2.71% (inactive) | -0.387 (inactive) | -1.1e-05 (inactive) | 0.00603 (inactive) | inactive | -5.56% (inactive)
CCOc1ccc(CCNC(=O)C(O)c2ccccc2)cc1 (stereo not given) | 632 | -0.6% (inactive) | 18.6% (inactive) | 150 | -1.06 | 0.643 | -0.425 | 5.57% (inactive) | -0.517 (inactive) | -4.4e-05 (inactive) | 0.0068 (inactive) | inactive | 25.5% (inactive)
